{"source": "ChEMBL document CHEMBL1142960", "about": "“Synthesis and structure-activity relationships for 2,4-dinitrobenzamide-5-mustards as prodrugs for the Escherichia coli nfsB nitroreductase in gene therapy” (J Med Chem, 2007)"}
{"tested_on": "V79", "assay": "Antiproliferative activity against chinese hamster wild-type V79 NTR-ve cells after 18 hrs", "assay_type": "functional, cell-based", "conditions": "Cricetulus griseus, V79, 18 h", "units": {"IC50": "µM"}}
{"molecule": "O=C(NCCCCN1CCOCC1)c1cc(N(CCCl)CCCl)c([N+](=O)[O-])cc1[N+](=O)[O-]", "IC50": 142}
{"molecule": "CS(=O)(=O)c1cc([N+](=O)[O-])c(N(CCCl)CCCl)cc1C(N)=O", "IC50": "> 50"}
{"molecule": "COC(=O)CCNC(=O)c1cc(N(CCBr)CCBr)c([N+](=O)[O-])cc1[N+](=O)[O-]", "IC50": 52}
{"molecule": "O=C(NO)c1cc(N(CCBr)CCBr)c([N+](=O)[O-])cc1[N+](=O)[O-]", "IC50": 34}
{"molecule": "NCCNC(=O)c1cc(N(CCCl)CCCl)c([N+](=O)[O-])cc1[N+](=O)[O-]", "IC50": 462}
{"tested_on": "V79", "assay": "Antiproliferative activity against chinese hamster V79 NTRpuro cells after 18 hrs", "assay_type": "functional, cell-based", "conditions": "Cricetulus griseus, V79, 18 h", "units": {"IC50": "µM"}}
{"molecule": "O=C(NCCCCN1CCOCC1)c1cc(N(CCCl)CCCl)c([N+](=O)[O-])cc1[N+](=O)[O-]", "IC50": 25}
{"molecule": "CS(=O)(=O)c1cc([N+](=O)[O-])c(N(CCCl)CCCl)cc1C(N)=O", "IC50": "> 50"}
{"molecule": "COC(=O)CCNC(=O)c1cc(N(CCBr)CCBr)c([N+](=O)[O-])cc1[N+](=O)[O-]", "IC50": 1.1}
{"molecule": "O=C(NO)c1cc(N(CCBr)CCBr)c([N+](=O)[O-])cc1[N+](=O)[O-]", "IC50": 0.2}
{"molecule": "NCCNC(=O)c1cc(N(CCCl)CCCl)c([N+](=O)[O-])cc1[N+](=O)[O-]", "IC50": 52}
{"tested_on": "V79", "assay": "Selectivity ratio of IC50 for V79 NTR-ve cells to IC50 for V79 NTRpuro cells", "assay_type": "functional, Cricetulus griseus", "conditions": "not given"}
{"molecule": "O=C(NCCCCN1CCOCC1)c1cc(N(CCCl)CCCl)c([N+](=O)[O-])cc1[N+](=O)[O-]", "Ratio IC50": 5.9}
{"molecule": "COC(=O)CCNC(=O)c1cc(N(CCBr)CCBr)c([N+](=O)[O-])cc1[N+](=O)[O-]", "Ratio IC50": 45}
{"molecule": "O=C(NO)c1cc(N(CCBr)CCBr)c([N+](=O)[O-])cc1[N+](=O)[O-]", "Ratio IC50": 180}
{"molecule": "NCCNC(=O)c1cc(N(CCCl)CCCl)c([N+](=O)[O-])cc1[N+](=O)[O-]", "Ratio IC50": 11}
{"tested_on": "EMT6", "assay": "Antiproliferative activity against mouse wild type EMT6 NTR-ve cells after 18 hrs", "assay_type": "functional, cell-based", "conditions": "EMT6, 18 h", "units": {"IC50": "µM"}}
{"molecule": "O=C(NCCCCN1CCOCC1)c1cc(N(CCCl)CCCl)c([N+](=O)[O-])cc1[N+](=O)[O-]", "IC50": 192}
{"molecule": "CS(=O)(=O)c1cc([N+](=O)[O-])c(N(CCCl)CCCl)cc1C(N)=O", "IC50": "> 50"}
{"molecule": "COC(=O)CCNC(=O)c1cc(N(CCBr)CCBr)c([N+](=O)[O-])cc1[N+](=O)[O-]", "IC50": 76}
{"molecule": "O=C(NO)c1cc(N(CCBr)CCBr)c([N+](=O)[O-])cc1[N+](=O)[O-]", "IC50": 33}
{"molecule": "NCCNC(=O)c1cc(N(CCCl)CCCl)c([N+](=O)[O-])cc1[N+](=O)[O-]", "IC50": 124}
{"tested_on": "EMT6", "assay": "Antiproliferative activity against mouse EMT6 NTRpuro cells after 18 hrs", "assay_type": "functional, cell-based", "conditions": "EMT6, 18 h", "units": {"IC50": "µM"}}
{"molecule": "O=C(NCCCCN1CCOCC1)c1cc(N(CCCl)CCCl)c([N+](=O)[O-])cc1[N+](=O)[O-]", "IC50": 7.4}
{"molecule": "CS(=O)(=O)c1cc([N+](=O)[O-])c(N(CCCl)CCCl)cc1C(N)=O", "IC50": "> 50"}
{"molecule": "COC(=O)CCNC(=O)c1cc(N(CCBr)CCBr)c([N+](=O)[O-])cc1[N+](=O)[O-]", "IC50": 0.59}
{"molecule": "O=C(NO)c1cc(N(CCBr)CCBr)c([N+](=O)[O-])cc1[N+](=O)[O-]", "IC50": 0.07}
{"molecule": "NCCNC(=O)c1cc(N(CCCl)CCCl)c([N+](=O)[O-])cc1[N+](=O)[O-]", "IC50": 0.37}
{"tested_on": "EMT6", "assay": "Selectivity ratio of IC50 for EMT6 NTR-ve cells to IC50 forEMT6 NTRpuro cells", "assay_type": "functional, Mus musculus", "conditions": "not given"}
{"molecule": "O=C(NCCCCN1CCOCC1)c1cc(N(CCCl)CCCl)c([N+](=O)[O-])cc1[N+](=O)[O-]", "Ratio IC50": 28}
{"molecule": "COC(=O)CCNC(=O)c1cc(N(CCBr)CCBr)c([N+](=O)[O-])cc1[N+](=O)[O-]", "Ratio IC50": 149}
{"molecule": "O=C(NO)c1cc(N(CCBr)CCBr)c([N+](=O)[O-])cc1[N+](=O)[O-]", "Ratio IC50": 500}
{"molecule": "NCCNC(=O)c1cc(N(CCCl)CCCl)c([N+](=O)[O-])cc1[N+](=O)[O-]", "Ratio IC50": 413}
{"tested_on": "WiDr", "assay": "Antiproliferative activity against human wild type WiDr NTR-ve cells after 18 hrs", "assay_type": "functional, cell-based", "conditions": "not given", "units": {"IC50": "µM"}}
{"molecule": "O=C(NCCCCN1CCOCC1)c1cc(N(CCCl)CCCl)c([N+](=O)[O-])cc1[N+](=O)[O-]", "IC50": 68}
{"molecule": "CS(=O)(=O)c1cc([N+](=O)[O-])c(N(CCCl)CCCl)cc1C(N)=O", "IC50": "> 50"}
{"molecule": "COC(=O)CCNC(=O)c1cc(N(CCBr)CCBr)c([N+](=O)[O-])cc1[N+](=O)[O-]", "IC50": 80}
{"molecule": "O=C(NO)c1cc(N(CCBr)CCBr)c([N+](=O)[O-])cc1[N+](=O)[O-]", "IC50": 45}
{"molecule": "NCCNC(=O)c1cc(N(CCCl)CCCl)c([N+](=O)[O-])cc1[N+](=O)[O-]", "IC50": 180}
{"tested_on": "WiDr", "assay": "Antiproliferative activity against human WiDr NTRneo cells after 18 hrs", "assay_type": "functional, cell-based", "conditions": "not given", "units": {"IC50": "µM"}}
{"molecule": "O=C(NCCCCN1CCOCC1)c1cc(N(CCCl)CCCl)c([N+](=O)[O-])cc1[N+](=O)[O-]", "IC50": 23}
{"molecule": "CS(=O)(=O)c1cc([N+](=O)[O-])c(N(CCCl)CCCl)cc1C(N)=O", "IC50": "> 50"}
{"molecule": "COC(=O)CCNC(=O)c1cc(N(CCBr)CCBr)c([N+](=O)[O-])cc1[N+](=O)[O-]", "IC50": 2.1}
{"molecule": "O=C(NO)c1cc(N(CCBr)CCBr)c([N+](=O)[O-])cc1[N+](=O)[O-]", "IC50": 0.39}
{"molecule": "NCCNC(=O)c1cc(N(CCCl)CCCl)c([N+](=O)[O-])cc1[N+](=O)[O-]", "IC50": 5.9}
{"tested_on": "WiDr", "assay": "Selectivity ratio of IC50 for WiDr NTR-ve cells to IC50 for WiDr NTRneo cells", "assay_type": "functional, Homo sapiens", "conditions": "not given"}
{"molecule": "O=C(NCCCCN1CCOCC1)c1cc(N(CCCl)CCCl)c([N+](=O)[O-])cc1[N+](=O)[O-]", "Ratio IC50": 3}
{"molecule": "COC(=O)CCNC(=O)c1cc(N(CCBr)CCBr)c([N+](=O)[O-])cc1[N+](=O)[O-]", "Ratio IC50": 47}
{"molecule": "O=C(NO)c1cc(N(CCBr)CCBr)c([N+](=O)[O-])cc1[N+](=O)[O-]", "Ratio IC50": 92}
{"molecule": "NCCNC(=O)c1cc(N(CCCl)CCCl)c([N+](=O)[O-])cc1[N+](=O)[O-]", "Ratio IC50": 38}
{"tested_on": "not listed separately", "assay": "Antiproliferative activity against human wild type Skov3 NTR-ve cells after 18 hrs", "assay_type": "functional, cell-based", "conditions": "not given", "units": {"IC50": "µM"}}
{"molecule": "O=C(NCCCCN1CCOCC1)c1cc(N(CCCl)CCCl)c([N+](=O)[O-])cc1[N+](=O)[O-]", "IC50": 447}
{"molecule": "CS(=O)(=O)c1cc([N+](=O)[O-])c(N(CCCl)CCCl)cc1C(N)=O", "IC50": "> 50"}
{"molecule": "COC(=O)CCNC(=O)c1cc(N(CCBr)CCBr)c([N+](=O)[O-])cc1[N+](=O)[O-]", "IC50": 110}
{"molecule": "O=C(NO)c1cc(N(CCBr)CCBr)c([N+](=O)[O-])cc1[N+](=O)[O-]", "IC50": 59}
{"molecule": "NCCNC(=O)c1cc(N(CCCl)CCCl)c([N+](=O)[O-])cc1[N+](=O)[O-]", "IC50": 417}
{"tested_on": "not listed separately", "assay": "Antiproliferative activity against human Skov3 NTRneo cells after 18 hrs", "assay_type": "functional, cell-based", "conditions": "SK-OV-3, 18 h", "units": {"IC50": "µM"}}
{"molecule": "O=C(NCCCCN1CCOCC1)c1cc(N(CCCl)CCCl)c([N+](=O)[O-])cc1[N+](=O)[O-]", "IC50": 9.3}
{"molecule": "CS(=O)(=O)c1cc([N+](=O)[O-])c(N(CCCl)CCCl)cc1C(N)=O", "IC50": "> 50"}
{"molecule": "COC(=O)CCNC(=O)c1cc(N(CCBr)CCBr)c([N+](=O)[O-])cc1[N+](=O)[O-]", "IC50": 2.3}
{"molecule": "O=C(NO)c1cc(N(CCBr)CCBr)c([N+](=O)[O-])cc1[N+](=O)[O-]", "IC50": 0.31}
{"molecule": "NCCNC(=O)c1cc(N(CCCl)CCCl)c([N+](=O)[O-])cc1[N+](=O)[O-]", "IC50": 6.8}
{"tested_on": "not listed separately", "assay": "Selectivity ratio of IC50 for Skov3 NTR-ve cells to IC50 for Skov3 NTRneo cells", "assay_type": "functional, Homo sapiens", "conditions": "not given"}
{"molecule": "O=C(NCCCCN1CCOCC1)c1cc(N(CCCl)CCCl)c([N+](=O)[O-])cc1[N+](=O)[O-]", "Ratio IC50": 61}
{"molecule": "COC(=O)CCNC(=O)c1cc(N(CCBr)CCBr)c([N+](=O)[O-])cc1[N+](=O)[O-]", "Ratio IC50": 49}
{"molecule": "O=C(NO)c1cc(N(CCBr)CCBr)c([N+](=O)[O-])cc1[N+](=O)[O-]", "Ratio IC50": 180}
{"molecule": "NCCNC(=O)c1cc(N(CCCl)CCCl)c([N+](=O)[O-])cc1[N+](=O)[O-]", "Ratio IC50": 69}
{"tested_on": "not listed separately", "assay": "Solubility in alpha MEM", "assay_type": "physicochemical", "conditions": "not given", "procedure,_shortened": "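Solubility (mM) in α-MEM with 5% fetal calf serum at ambient temperature, measured by HPLC.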", "units": {"solubility": "µM"}}
{"molecule": "O=C(NCCCCN1CCOCC1)c1cc(N(CCCl)CCCl)c([N+](=O)[O-])cc1[N+](=O)[O-]", "solubility": 2000}
{"molecule": "CS(=O)(=O)c1cc([N+](=O)[O-])c(N(CCCl)CCCl)cc1C(N)=O", "solubility": 60}
{"molecule": "COC(=O)CCNC(=O)c1cc(N(CCBr)CCBr)c([N+](=O)[O-])cc1[N+](=O)[O-]", "solubility": 280}
{"molecule": "O=C(NO)c1cc(N(CCBr)CCBr)c([N+](=O)[O-])cc1[N+](=O)[O-]", "solubility": 1200}
{"molecule": "NCCNC(=O)c1cc(N(CCCl)CCCl)c([N+](=O)[O-])cc1[N+](=O)[O-]", "solubility": 9200}
{"tested_on": "not listed separately", "assay": "Stability in alpha MEM at 37 degC after 24 hrs", "assay_type": "physicochemical", "conditions": "read-out: Stability", "procedure,_shortened": "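Percent parent compound remaining, by HPLC, after holding in α-MEM with 5% fetal calf serum at 37 °C for 24 h.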", "units": {"remaining at 24 h": "%"}}
{"molecule": "O=C(NCCCCN1CCOCC1)c1cc(N(CCCl)CCCl)c([N+](=O)[O-])cc1[N+](=O)[O-]", "remaining at 24 h": 91}
{"molecule": "CS(=O)(=O)c1cc([N+](=O)[O-])c(N(CCCl)CCCl)cc1C(N)=O", "remaining at 24 h": 74}
{"molecule": "COC(=O)CCNC(=O)c1cc(N(CCBr)CCBr)c([N+](=O)[O-])cc1[N+](=O)[O-]", "remaining at 24 h": 70}
{"molecule": "O=C(NO)c1cc(N(CCBr)CCBr)c([N+](=O)[O-])cc1[N+](=O)[O-]", "remaining at 24 h": 69}
{"molecule": "NCCNC(=O)c1cc(N(CCCl)CCCl)c([N+](=O)[O-])cc1[N+](=O)[O-]", "remaining at 24 h": 99}
